According to ChEMBL document CHEMBL3091458, “Design, synthesis, and biological evaluation of 1,2,4-triazole bearing 5-substituted biphenyl-2-sulfonamide derivatives as potential antihypertensive candidates” (Bioorg Med Chem, 2013):

Tests used:
[1] = tested on: Rattus norvegicus; test: Antihypertensive activity in renal spontaneously hypertensive rat model assessed as reduction of mean arterial pressure at 20 mg/kg, po measured at 6 hrs by tail-cuff method relative to control; format: functional, Artery
Procedure, shortened: (§1)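 Spontaneously hypertensive rats were dosed orally with the test agent at 20 mg/kg, with a saline-dosed control group. SAP, DAP, MAP and heart rate were recorded before dosing and at 1, 2, 4, 6 and 8 h after. Change was taken as the post-dose value minus the pre-dose value. Significance was judged against the control at p < 0.1 and p < 0.05.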

[2] = tested on: Rattus norvegicus; test: Antihypertensive activity in renal spontaneously hypertensive rat model assessed as reduction of systolic arterial pressure at 20 mg/kg, po measured at 6 hrs by tail-cuff method relative to control; format: functional, Artery; procedure, shortened: as §1
[3] = tested on: Rattus norvegicus; test: Antihypertensive activity in renal spontaneously hypertensive rat model assessed as reduction of mean arterial pressure at 20 mg/kg, po measured at 4 hrs by tail-cuff method relative to control; format: functional, Artery; procedure, shortened: as §1
[4] = tested on: Rattus norvegicus; test: Toxicity in renal spontaneously hypertensive rat model assessed as reduction of heart rate at 20 mg/kg, po measured at 2 hrs by tail-cuff method relative to control; format: organism-based; parameters: dose 20 mg/kg, route oral; conditions: in vivo; procedure, shortened: as §1
[5] = tested on: Rattus norvegicus; test: Antihypertensive activity in renal spontaneously hypertensive rat model assessed as reduction of diastolic arterial pressure at 20 mg/kg, po measured at 1 hr by tail-cuff method relative to control; format: functional, Artery; procedure, shortened: as §1
[6] = tested on: Rattus norvegicus; test: Antihypertensive activity in renal spontaneously hypertensive rat model assessed as reduction of mean arterial pressure at 20 mg/kg, po measured at 8 hrs by tail-cuff method relative to control; format: functional, Artery; procedure, shortened: as §1
[7] = tested on: Rattus norvegicus; test: Antihypertensive activity in renal spontaneously hypertensive rat model assessed as reduction of diastolic arterial pressure at 20 mg/kg, po measured at 2 hrs by tail-cuff method relative to control; format: functional, Artery; procedure, shortened: as §1
[8] = tested on: Rattus norvegicus; test: Toxicity in renal spontaneously hypertensive rat model assessed as reduction of heart rate at 20 mg/kg, po measured at 4 hrs by tail-cuff method relative to control; format: organism-based; parameters: dose 20 mg/kg, route oral; conditions: in vivo; procedure, shortened: as §1
[9] = tested on: Rattus norvegicus; test: Antihypertensive activity in renal spontaneously hypertensive rat model assessed as reduction of mean arterial pressure at 20 mg/kg, po measured at 1 hr by tail-cuff method relative to control; format: functional, Artery; procedure, shortened: as §1
[10] = tested on: Rattus norvegicus; test: Antihypertensive activity in renal spontaneously hypertensive rat model assessed as reduction of systolic arterial pressure at 20 mg/kg, po measured at 1 hr by tail-cuff method relative to control; format: functional, Artery; procedure, shortened: as §1
[11] = tested on: Rattus norvegicus; test: Antihypertensive activity in renal spontaneously hypertensive rat model assessed as reduction of systolic arterial pressure at 20 mg/kg, po measured at 8 hrs by tail-cuff method relative to control; format: functional, Artery; procedure, shortened: as §1
[12] = tested on: Rattus norvegicus; test: Antihypertensive activity in renal spontaneously hypertensive rat model assessed as reduction of systolic arterial pressure at 20 mg/kg, po measured at 4 hrs by tail-cuff method relative to control; format: functional, Artery; procedure, shortened: as §1
[13] = tested on: Rattus norvegicus; test: Antihypertensive activity in renal spontaneously hypertensive rat model assessed as reduction of diastolic arterial pressure at 20 mg/kg, po measured at 4 hrs by tail-cuff method relative to control; format: functional, Artery; procedure, shortened: as §1
[14] = tested on: Rattus norvegicus; test: Toxicity in renal spontaneously hypertensive rat model assessed as reduction of heart rate at 20 mg/kg, po measured at 8 hrs by tail-cuff method relative to control; format: organism-based; parameters: dose 20 mg/kg, route oral; conditions: in vivo; procedure, shortened: as §1
[15] = tested on: Rattus norvegicus; test: Toxicity in renal spontaneously hypertensive rat model assessed as reduction of heart rate at 20 mg/kg, po measured at 6 hrs by tail-cuff method relative to control; format: organism-based; parameters: dose 20 mg/kg, route oral; conditions: in vivo; procedure, shortened: as §1
[16] = tested on: Rattus norvegicus; test: Antihypertensive activity in renal spontaneously hypertensive rat model assessed as reduction of systolic arterial pressure at 20 mg/kg, po measured at 2 hrs by tail-cuff method relative to control; format: functional, Artery; procedure, shortened: as §1
[17] = Displacement of [125I]-Ang-2 from AT1 receptor in rat liver membranes after 1.5 hrs; format: cell membranes, Membrane
[18] = tested on: Rattus norvegicus; test: Toxicity in renal spontaneously hypertensive rat model assessed as reduction of heart rate at 20 mg/kg, po measured at 1 hr by tail-cuff method relative to control; format: organism-based; parameters: dose 20 mg/kg, route oral; conditions: in vivo; procedure, shortened: as §1
[19] = tested on: Rattus norvegicus; test: Antihypertensive activity in renal spontaneously hypertensive rat model assessed as reduction of mean arterial pressure at 20 mg/kg, po measured at 2 hrs by tail-cuff method relative to control; format: functional, Artery; procedure, shortened: as §1
[20] = Displacement of [125I]-Ang-2 from AT2 receptor in porcine myometrial membranes after 1.5 hrs; format: cell membranes, Sus scrofa
Procedure, shortened: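 Membranes were made from porcine uteri (myometrium). AT1 binding was blocked by adding losartan. [125I]Ang II binding ran in 50 mM Tris-HCl pH 7.4 with 100 mM NaCl, 10 mM MgCl2, 1 mM EDTA, 0.025% bacitracin and 0.2% BSA, at 25 °C for 1.5 h. Bound ligand was caught on GF/C filters, washed with cold Tris and gamma-counted. IC50 was the concentration displacing 50% of specific binding. Run in triplicate.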

[21] = tested on: Rattus norvegicus; test: Antihypertensive activity in renal spontaneously hypertensive rat model assessed as reduction of diastolic arterial pressure at 20 mg/kg, po measured at 6 hrs by tail-cuff method relative to control; format: functional, Artery; procedure, shortened: as §1
[22] = tested on: Rattus norvegicus; test: Antihypertensive activity in renal spontaneously hypertensive rat model assessed as reduction of diastolic arterial pressure at 20 mg/kg, po measured at 8 hrs by tail-cuff method relative to control; format: functional, Artery; procedure, shortened: as §1

## CCCCOC(=O)NS(=O)(=O)c1ccc(OC)cc1-c1ccc(Cn2cncn2)cc1
[1]
  Activity: -17.08 mmHg
[2]
  Activity: -18.94 mmHg
[3]
  Activity: -10.15 mmHg
[4]
  Activity: -7.64 bpm
[5]
  Activity: -4.21 mmHg
[6]
  Activity: -12.19 mmHg
[7]
  Activity: -5.06 mmHg
[8]
  Activity: -13.45 bpm
[9]
  Activity: -4.09 mmHg
[10]
  Activity: -3.41 mmHg
[11]
  Activity: -10.1 mmHg
[12]
  Activity: -10.71 mmHg
[13]
  Activity: -10.32 mmHg
[14]
  Activity: -22.9 bpm
[15]
  Activity: -14.47 bpm
[16]
  Activity: -4.26 mmHg
[17]
  IC50: > 10 µM
[18]
  Activity: 7.05 bpm
[19]
  Activity: -5.62 mmHg
[20]
  IC50: 0.005 µM
[21]
  Activity: -17.36 mmHg
[22]
  Activity: -13.1 mmHg

## CCOC(=O)NS(=O)(=O)c1ccc(OC)cc1-c1ccc(Cn2cncn2)cc1
[17]
  IC50: > 10 µM
[20]
  IC50: 0.036 µM

## CCCCC(=O)NS(=O)(=O)c1ccc(OC)cc1-c1ccc(Cn2cncn2)cc1
[17]
  IC50: > 10 µM
[20]
  IC50: 0.099 µM

## Cc1cc(Cn2cnc3c2C[C@@H](C(=O)O)N(C(=O)C(c2ccccc2)c2ccccc2)C3)ccc1N(C)C
[17]
  IC50: > 10 µM
[20]
  IC50: 0.029 µM

## CCC(=O)NS(=O)(=O)c1ccc(CC(C)C)cc1-c1ccc(Cn2cncn2)cc1
[17]
  IC50: > 10 µM
[20]
  IC50: 0.068 µM

## CCCCOC(=O)NS(=O)(=O)c1ccc(CC(C)C)cc1-c1ccc(NCC)cc1
[17]
  IC50: > 10 µM
[20]
  IC50: > 10 µM

## COc1ccc(S(=O)(=O)NC(=O)OCc2ccccc2)c(-c2ccc(Cn3cncn3)cc2)c1
[17]
  IC50: > 10 µM
[20]
  IC50: > 10 µM

## CCCCc1nc(Cl)c(CO)n1Cc1ccc(-c2ccccc2-c2nnn[nH]2)cc1 [LOSARTAN]
[1]
  Activity: -19.12 mmHg
[2]
  Activity: -20.23 mmHg
[3]
  Activity: -15.13 mmHg
[4]
  Activity: -7.1 bpm
[5]
  Activity: -7.76 mmHg
[6]
  Activity: -14.55 mmHg
[7]
  Activity: -8.96 mmHg
[8]
  Activity: -10.57 bpm
[9]
  Activity: -3.05 mmHg
[10]
  Activity: -2.8 mmHg
[11]
  Activity: -14.02 mmHg
[12]
  Activity: -15.55 mmHg
[13]
  Activity: -14.25 mmHg
[14]
  Activity: -13.2 bpm
[15]
  Activity: -14.05 bpm
[16]
  Activity: -5.21 mmHg
[17]
  IC50: 0.085 µM
[18]
  Activity: -2 bpm
[19]
  Activity: -7.33 mmHg
[20]
  IC50: > 10 µM
[21]
  Activity: -17.58 mmHg
[22]
  Activity: -13.09 mmHg

## CCCCOC(=O)NS(=O)(=O)c1ccc(CC(C)C)cc1-c1ccc(Cn2cncn2)cc1
[1]
  Activity: -21.88 mmHg
[2]
  Activity: -20.94 mmHg
[3]
  Activity: -14.16 mmHg
[4]
  Activity: -5.02 bpm
[5]
  Activity: 4.93 mmHg
[6]
  Activity: -15.09 mmHg
[7]
  Activity: -3.55 mmHg
[8]
  Activity: -14.53 bpm
[9]
  Activity: 4.43 mmHg
[10]
  Activity: -7.25 mmHg
[11]
  Activity: -15.22 mmHg
[12]
  Activity: -14.29 mmHg
[13]
  Activity: -12.32 mmHg
[14]
  Activity: -14.33 bpm
[15]
  Activity: -16.69 bpm
[16]
  Activity: -4.26 mmHg
[17]
  IC50: > 10 µM
[18]
  Activity: 7.25 bpm
[19]
  Activity: -4.78 mmHg
[20]
  IC50: 0.0004 µM
[21]
  Activity: -21.36 mmHg
[22]
  Activity: -14.1 mmHg

## CCN(CC)Cc1ccc(S(=O)(=O)NC(=O)OCc2ccccc2)c(-c2ccc(Cn3cncn3)cc2)c1
[17]
  IC50: > 10 µM
[20]
  IC50: > 10 µM

## CC(C)Cc1ccc(S(=O)(=O)NC(=O)OC(C)(C)C)c(-c2ccc(Cn3cncn3)cc2)c1
[17]
  IC50: > 10 µM
[20]
  IC50: 0.055 µM

## CCOC(=O)NS(=O)(=O)c1ccc(CC(C)C)cc1-c1ccc(Cn2cncn2)cc1
[17]
  IC50: > 10 µM
[20]
  IC50: 0.01 µM

## CCCCOC(=O)NS(=O)(=O)c1ccc(CC(C)C)cc1-c1ccc(NCCC)cc1
[17]
  IC50: > 10 µM
[20]
  IC50: > 10 µM

## CCC(=O)NS(=O)(=O)c1ccc(C)cc1-c1ccc(Cn2cncn2)cc1
[17]
  IC50: > 10 µM
[20]
  IC50: 0.223 µM

## Cc1ccc(C(=O)NS(=O)(=O)c2ccc(CC(C)C)cc2-c2ccc(Cn3cncn3)cc2)cc1
[17]
  IC50: > 10 µM
[20]
  IC50: > 10 µM

## CCOC(=O)NS(=O)(=O)c1ccc(C)cc1-c1ccc(Cn2cncn2)cc1
[17]
  IC50: > 10 µM
[20]
  IC50: 0.064 µM

## CCOC(=O)NS(=O)(=O)c1ccc(CN(CC)CC)cc1-c1ccc(Cn2cncn2)cc1
[17]
  IC50: > 10 µM
[20]
  IC50: 0.117 µM

## CCC(=O)NS(=O)(=O)c1ccc(OC)cc1-c1ccc(Cn2cncn2)cc1
[17]
  IC50: > 10 µM
[20]
  IC50: 0.184 µM

## Cc1ccc(S(=O)(=O)NC(=O)OCc2ccccc2)c(-c2ccc(Cn3cncn3)cc2)c1
[17]
  IC50: > 10 µM
[20]
  IC50: > 10 µM

## CCCCC(=O)NS(=O)(=O)c1ccc(C)cc1-c1ccc(Cn2cncn2)cc1
[17]
  IC50: > 10 µM
[20]
  IC50: 0.106 µM

## Cc1ccc(S(=O)(=O)NC(=O)OC(C)(C)C)c(-c2ccc(Cn3cncn3)cc2)c1
[17]
  IC50: > 10 µM
[20]
  IC50: 0.289 µM

## CC(C)Cc1ccc(S(=O)(=O)NC(=O)OCc2ccccc2)c(-c2ccc(Cn3cncn3)cc2)c1
[17]
  IC50: > 10 µM
[20]
  IC50: > 10 µM

## CCCCOC(=O)NS(=O)(=O)c1ccc(C)cc1-c1ccc(Cn2cncn2)cc1
[17]
  IC50: > 10 µM
[20]
  IC50: 0.016 µM

## CCCCOC(=O)NS(=O)(=O)c1sc(CC(C)C)cc1-c1ccc(Cn2ccnc2)cc1 [BULOXIBUTID]
[17]
  IC50: > 10 µM
[20]
  IC50: 0.0004 µM

## CCCCC(=O)NS(=O)(=O)c1ccc(CC(C)C)cc1-c1ccc(Cn2cncn2)cc1
[17]
  IC50: > 10 µM
[20]
  IC50: 0.031 µM

## COc1ccc(S(=O)(=O)NC(=O)OC(C)(C)C)c(-c2ccc(Cn3cncn3)cc2)c1
[17]
  IC50: > 10 µM
[20]
  IC50: 0.17 µM

## CCCCOC(=O)NS(=O)(=O)c1ccc(CN(CC)CC)cc1-c1ccc(Cn2cncn2)cc1
[17]
  IC50: > 10 µM
[20]
  IC50: 0.01 µM

## CCCCOC(=O)NS(=O)(=O)c1ccc(CC(C)C)cc1-c1ccc(NC)cc1
[17]
  IC50: > 10 µM
[20]
  IC50: > 10 µM

## CCCCOC(=O)NS(=O)(=O)c1ccc(CC(C)C)cc1-c1ccc(N)cc1
[17]
  IC50: > 10 µM
[20]
  IC50: > 10 µM
